Data published in ChEMBL document CHEMBL4145645, “Bioactive Phenolic Components from the Twigs of Atalantia buxifolia” (J Nat Prod, 2018).

Key:
A549 = assay: Cytotoxicity against human A549 cells by MTT assay; format: functional, cell-based
MDA-MB-231 = assay: Cytotoxicity against human MDA-MB-231 cells by MTT assay; format: functional, cell-based
HepG2 = assay: Cytotoxicity against human HepG2 cells by MTT assay; format: functional, cell-based
Neutrophil [1] = assay: Antiinflammatory activity in human neutrophils assessed as inhibition of fMLP/CB-induced superoxide anion generation preincubated for 5 mins followed by cytochalasin B/fMLP addition for 3 mins by superoxide dismutase inhibitable reduction of ferricytochrome c based assay; format: functional, cell-based
Summary of the method: (§1)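 Human neutrophils stimulated with fMLF. For the superoxide read-out, cells were equilibrated in ferricytochrome c at 0.6 mg/mL. Other steps for superoxide generation and elastase release followed an earlier published protocol. Values are means ± SEM, n = 3 or 4.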

Neutrophil [2] = assay: Antiinflammatory activity in human neutrophils assessed as inhibition of fMLP/CB-induced elastase release preincubated for 5 mins followed by fMLP/CB stimulation and measured for 10 mins using MeO-Suc-Ala-Ala-Pro-Val-p-nitroanilide as substrate; format: functional, cell-based; summary of the method: as §1
dengue virus type 2 = assay: Antiviral activity against DENV2 infected in human HuH7 cells; format: functional, organism-based; conditions: Huh-7
[3] = Selectivity index, ratio of CC50 for human HuH7 cells to EC50 for DENV2 infected in human HuH7 cells; format: toxicity, cell-based; conditions: read-out: Ratio CC50/EC50
[4] = Homo sapiens, MDA-MB-231, read-out: IC50

IC50 (Neutrophil [1])	IC50 (Neutrophil [2])	EC50 (dengue virus type 2)	Structure (SMILES)	IC50 (A549)	IC50 (MDA-MB-231; [4])	IC50 (HepG2)	selectivity ratio [3]	IC50 (MDA-MB-231; mda-mb-231)
–	–	–	COC(=O)/C=C/c1ccc(O)c(OC)c1	> 20 µg/mL	> 20 µg/mL	> 20 µg/mL	–	–
–	–	–	COc1cccc2c(=O)c3c(O)cc4c(c3n(C)c12)C=CC(C)(C)O4	> 20 µg/mL	> 20 µg/mL	> 20 µg/mL	–	–
4.8 µM	> 10 µM	–	CO/N=C/C(=O)c1ccc(O)cc1	> 20 µg/mL	> 20 µg/mL	> 20 µg/mL	–	–
–	–	–	C/C(=C\COc1ccc2ccc(=O)oc2c1)C/C=C/C(C)(C)OO	> 20 µg/mL	> 20 µg/mL	> 20 µg/mL	–	–
–	–	–	C=C(C)C(O)CC/C(C)=C/COc1ccc2ccc(=O)oc2c1 (configuration not stated)	> 20 µg/mL	> 20 µg/mL	> 20 µg/mL	–	–
–	–	–	CO/N=C/C(=O)c1ccc(O/C=C/[C@H](C)C(=O)OC)cc1	> 20 µg/mL	> 20 µg/mL	> 20 µg/mL	–	–
–	–	–	CC(C)=CCc1c(O)c(CC=C(C)C)c2c(c1O)c(=O)c1cccc(O)c1n2C	> 20 µg/mL	> 20 µg/mL	> 20 µg/mL	–	–
–	–	–	C/C(=C\COc1ccc2ccc(=O)oc2c1)C/C=C/C(C)(C)O	> 20 µg/mL	> 20 µg/mL	> 20 µg/mL	–	–
–	–	–	CC1(C)CC[C@]2(C)CC[C@H]3[C@]4(C)CC[C@H]5C(C)(C)C(=O)CC[C@]5(C)[C@H]4CC[C@@]3(C)[C@@H]2C1	> 20 µg/mL	> 20 µg/mL	> 20 µg/mL	–	–
–	–	–	COC(=O)/C(C)=C/COc1ccc(C(=O)OC)cc1	> 20 µg/mL	> 20 µg/mL	> 20 µg/mL	–	–
–	–	–	COC1=CC(=O)c2cc(C)ccc2C1=O	> 20 µg/mL	> 20 µg/mL	> 20 µg/mL	–	–
–	–	–	C=C(C)C(CC/C(C)=C/COc1ccc2ccc(=O)oc2c1)OO (configuration not stated)	> 20 µg/mL	> 20 µg/mL	> 20 µg/mL	–	–
–	–	–	CO/N=C/C(=O)c1ccc(OC/C=C(\C)C(=O)OC)cc1	> 20 µg/mL	> 20 µg/mL	> 20 µg/mL	–	–
–	–	–	CC(C)=CCOc1ccc(C(=O)/C=N/O)cc1	> 20 µg/mL	> 20 µg/mL	> 20 µg/mL	–	–
–	–	–	CC(C)=CCc1c2c(c3c(c1O)c(=O)c1ccccc1n3C)C=CC(C)(C)O2	> 20 µg/mL	> 20 µg/mL	> 20 µg/mL	–	–
> 10 µM	3.7 µM	5.3 µM	CC(C)=CCc1c2c(c3c(c1O)c(=O)c1cccc(O)c1n3C)C=CC(C)(C)O2	> 20 µg/mL	> 20 µg/mL	> 20 µg/mL	6.3	–
–	–	–	COc1cc2c(c3[nH]c4ccccc4c(=O)c13)C=CC(C)(C)O2	> 20 µg/mL	> 20 µg/mL	> 20 µg/mL	–	–
–	–	–	C=CC(C)(C)c1cc2ccc(O)cc2oc1=O	> 20 µg/mL	> 20 µg/mL	> 20 µg/mL	–	–
–	–	–	CC1(C)C=Cc2c(cc(O)c3c(=O)cc(-c4ccc(O)cc4)oc23)O1 [ATALANTOFLAVONE]	> 20 µg/mL	> 20 µg/mL	> 20 µg/mL	–	–
–	–	–	CC(C)=CCc1c2c(c3[nH]c4c(O)cccc4c(=O)c3c1O)C=CC(C)(C)O2 [ATALAPHYLLININE]	7.8 µM	–	6.5 µM	–	Not Active
–	–	–	CC1(C)C=Cc2c(cc(O)c3c(=O)c4cccc(O)c4[nH]c23)O1 [ATOLAPHYLLIDINE]	7.8 µM	–	7.3 µM	–	Not Active
–	–	–	COc1c2ccoc2cc2oc(=O)ccc12 [BERGAPTEN]	> 20 µg/mL	> 20 µg/mL	> 20 µg/mL	–	–
–	–	–	COc1cccc2c1C(=O)c1c(O)c3c(c(O)c1C2=O)C[C@@](O)(C(=O)CO)C[C@@H]3O[C@H]1C[C@H](N)[C@H](O)[C@H](C)O1 [DOXORUBICIN]	0.6 µM	–	–	–	–
–	–	–	COc1cc(O)c2c(=O)c3cccc(O)c3n(C)c2c1CC=C(C)C [GLYCOCITRINE I]	> 20 µg/mL	> 20 µg/mL	> 20 µg/mL	–	–
2.6 µM	> 10 µM	–	CC(C)=CCOc1c2ccoc2cc2oc(=O)ccc12 [ISOIMPERATORIN]	> 20 µg/mL	> 20 µg/mL	> 20 µg/mL	–	–
2.1 µM	5.1 µM	–	O=c1cc(N2CCOCC2)oc2c(-c3ccccc3)cccc12 [LY-294002]	–	–	–	–	–
–	–	–	COC(=O)c1cccc(O)c1OC [METHYL 3-HYDROXY-2-METHOXYBENZOATE]	> 20 µg/mL	> 20 µg/mL	> 20 µg/mL	–	–
–	–	–	COC(=O)c1ccc(O)cc1 [METHYLPARABEN]	> 20 µg/mL	> 20 µg/mL	> 20 µg/mL	–	–
4.7 µM	> 10 µM	–	CC1(C)C=Cc2c(ccc3ccc(=O)oc23)O1 [SESALIN]	> 20 µg/mL	> 20 µg/mL	> 20 µg/mL	–	–
–	–	–	CC(C)=CCc1c2c(c3[nH]c4ccccc4c(=O)c3c1O)C=CC(C)(C)O2 [SEVERIFOLINE]	> 20 µg/mL	> 20 µg/mL	> 20 µg/mL	–	–

Structure (SMILES)	IC50 (Neutrophil [1])	IC50 (Neutrophil [2])	EC50 (dengue virus type 2)	IC50 (A549)	IC50 (MDA-MB-231; [4])	IC50 (HepG2)	selectivity ratio [3]	IC50 (MDA-MB-231; mda-mb-231)
CC(C)=CCOc1c2occc2cc2ccc(=O)oc12 [PENTOSALEN]	0.2 µM	> 10 µM	–	> 20 µg/mL	> 20 µg/mL	> 20 µg/mL	–	–
